The values that follow come from ChEMBL document CHEMBL4041465, “Synthesis, characterization and molecular docking studies of substituted 4-coumarinylpyrano[2,3-c]pyrazole derivatives as potent antibacterial and anti-inflammatory agents” (2017).

In one experiment the test system is Staphylococcus aureus. Nature of the experiment: Antibacterial activity against Staphylococcus aureus MTCC 12598 after 24 hrs by broth microdilution method. It is filed as functional. The following applies: MTCC 12598, 24 h. The method, boiled down: (§1)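 Broth tube dilution MIC in Brain Heart Infusion broth, triplicate per strain. Strains were subcultured at 35 °C for 48 h, then log-phase inoculum was grown from 3–5 colonies at 35 °C for 2–6 h and adjusted to 0.5 McFarland. […] serial dilutions were made over 10 tubes, with a media-plus-culture tube as negative control. Incubation was 24 h at 37 °C, and growth was read as turbidity.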

For a further experiment, the system named is Enterococcus faecalis. Nature of the experiment: Antibacterial activity against Enterococcus faecalis MTCC 35550 after 24 hrs by broth microdilution method. To be noted: MTCC 35550, 24 h. It is filed as functional. The method in brief:
as §1
For orientation: Broth dilution looks for growth in wells or tubes with falling amounts of substance.

In a further experiment the test system is Escherichia coli. Nature of the experiment: Antibacterial activity against Escherichia coli MTCC 443 after 24 hrs by broth microdilution method. It is filed as functional. The following applies: MTCC 443, 24 h. The method, boiled down:
as §1

Another experiment has as its system Pseudomonas aeruginosa. Nature of the experiment: Antibacterial activity against Pseudomonas aeruginosa MTCC 25668 after 24 hrs by broth microdilution method. It is filed as functional. The following applies: MTCC 25668, 24 h. The method, boiled down:
as §1

A short description of experiment [1]: In vitro anti-inflammatory activity using hen egg assessed as inhibition of heat-induced egg albumin denaturation at 31.25 ug/ml incubated at 37 +/- 2 degC for 15 mins followed by incubation at 70 degC for 5 mins by UV spectrophotometric method relative to control. It is filed as functional. The method, boiled down: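 The 5 mL mix held 0.2 mL fresh hen egg albumin, 2.8 mL PBS pH 6.4 and 2 mL test solution, with water in place of test solution as control. It was held 15 min at 37±2 °C, heated 5 min at 70 °C and cooled, then absorbance was read at 660 nm against a vehicle blank. % inhibition = 100×(Abs control − Abs sample)/Abs control.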

Experiment [2] is described as follows: Potency index, ratio of compound effect to aceclofenac effect for in vitro anti-inflammatory activity using hen egg assessed as inhibition of heat-induced egg albumin denaturation.

Converted amounts (≈) assume the structure as drawn.

Consider `Cc1ccc2c(C(CC(=O)O)c3c(C)n[nH]c3O)cc(=O)oc2c1` (stereo unspecified), for which the MIC (in general, the smallest concentration in the dilution series that meets the test's criterion for growth inhibition) with Staphylococcus aureus was determined as 3.12 µg/mL (≈ 9.52 µM); with Enterococcus faecalis, 6.25 µg/mL (≈ 19 µM); against Escherichia coli, 6.25 µg/mL (≈ 19 µM); in the experiment with Pseudomonas aeruginosa it was 12.5 µg/mL (≈ 38.1 µM). In addition, in experiment [1], the inhibition (commonly how much of the control response was suppressed) is 40.6%.
As to `Cc1n[nH]c2c1C(c1cc(=O)oc3ccc(Cl)cc13)C(C#N)=C(N)O2` (stereo unspecified), the MIC in the experiment with Staphylococcus aureus is 3.12 µg/mL (≈ 8.81 µM); against Enterococcus faecalis, 6.25 µg/mL (≈ 17.6 µM); in the experiment on Escherichia coli, 3.12 µg/mL (≈ 8.81 µM); against Pseudomonas aeruginosa, 12.5 µg/mL (≈ 35.2 µM). The inhibition in experiment [1] was found to be 28%.
Consider `Cc1ccc2c(C3C(C#N)=C(N)Oc4[nH]nc(C)c43)cc(=O)oc2c1` (stereo unspecified), for which the MIC was determined as 6.25 µg/mL (≈ 18.7 µM) in the experiment on Staphylococcus aureus, 12.5 µg/mL (≈ 37.4 µM) with Enterococcus faecalis, 0.78 µg/mL (≈ 2.33 µM) in the experiment on Escherichia coli and 3.12 µg/mL (≈ 9.35 µM) against Pseudomonas aeruginosa. In addition, the inhibition in experiment [1] was 7.6%.
Consider `Cc1ccc2c(C3CC(=O)Oc4[nH]nc(C)c43)cc(=O)oc2c1` (stereo unspecified), for which the MIC against Staphylococcus aureus turned out to be 6.25 µg/mL (≈ 20.1 µM); in the experiment with Enterococcus faecalis, 6.25 µg/mL (≈ 20.1 µM); in the experiment on Escherichia coli it was 12.5 µg/mL (≈ 40.3 µM); against Pseudomonas aeruginosa it was 6.25 µg/mL (≈ 20.1 µM). In experiment [1], the inhibition came to 15.8%.
In the case of `Cc1n[nH]c2c1C(c1cc(=O)oc3c1ccc1ccccc13)C(C#N)=C(N)O2` (stereo unspecified), the MIC in the experiment on Staphylococcus aureus was found to be 6.25 µg/mL (≈ 16.9 µM); against Enterococcus faecalis it was 12.5 µg/mL (≈ 33.8 µM); with Escherichia coli, 25 µg/mL (≈ 67.5 µM); against Pseudomonas aeruginosa, 25 µg/mL (≈ 67.5 µM). In addition, the inhibition in experiment [1] turned out to be 14.4%.
In the case of `Cc1ccc2oc(=O)cc(C3CC(=O)Oc4[nH]nc(C)c43)c2c1` (stereo unspecified), the MIC against Staphylococcus aureus amounted to 6.25 µg/mL (≈ 20.1 µM); in the experiment with Enterococcus faecalis it was 12.5 µg/mL (≈ 40.3 µM); with Escherichia coli it was 3.12 µg/mL (≈ 10.1 µM); with Pseudomonas aeruginosa, 12.5 µg/mL (≈ 40.3 µM). For the same molecule, in experiment [1], the inhibition came out at 16%.
With `CCOC(=O)C1=C(N)Oc2[nH]nc(C)c2C1c1cc(=O)oc2ccc(C)cc12` (stereo unspecified), the MIC with Staphylococcus aureus was found to be 3.12 µg/mL (≈ 8.19 µM); against Enterococcus faecalis, 6.25 µg/mL (≈ 16.4 µM); against Escherichia coli it was 12.5 µg/mL (≈ 32.8 µM); in the experiment with Pseudomonas aeruginosa it was 6.25 µg/mL (≈ 16.4 µM). For the same molecule, in experiment [1], the inhibition was found to be 24.8%.
For the molecule `COc1ccc2oc(=O)cc(C3CC(=O)Oc4[nH]nc(C)c43)c2c1` (stereo unspecified), the MIC in the experiment with Staphylococcus aureus is 3.12 µg/mL (≈ 9.58 µM); with Enterococcus faecalis it was 6.25 µg/mL (≈ 19.2 µM); against Escherichia coli, 6.25 µg/mL (≈ 19.2 µM); against Pseudomonas aeruginosa it was 6.25 µg/mL (≈ 19.2 µM). Further, the inhibition in experiment [1] came to 29.3%.
On to `Cc1n[nH]c2c1C(c1cc(=O)oc3c1ccc1ccccc13)CC(=O)O2` (stereo unspecified), for which the MIC was determined as 12.5 µg/mL (≈ 36.1 µM) in the experiment on Staphylococcus aureus, 12.5 µg/mL (≈ 36.1 µM) against Enterococcus faecalis, 12.5 µg/mL (≈ 36.1 µM) against Escherichia coli and 6.25 µg/mL (≈ 18 µM) against Pseudomonas aeruginosa. In experiment [1], the inhibition came to 1.89%.
For the molecule `CCOC(=O)C1=C(N)Oc2[nH]nc(C)c2C1c1cc(=O)oc2cc(C)ccc12` (stereo unspecified), the MIC with Staphylococcus aureus is 3.12 µg/mL (≈ 8.19 µM); in the experiment on Enterococcus faecalis, 25 µg/mL (≈ 65.6 µM); in the experiment with Escherichia coli, 3.12 µg/mL (≈ 8.19 µM); against Pseudomonas aeruginosa it was 12.5 µg/mL (≈ 32.8 µM). Further, the inhibition in experiment [1] was determined as 28.7%.
Take `Cc1n[nH]c(O)c1C(CC(=O)O)c1cc(=O)oc2ccc(Cl)cc12` (stereo unspecified): the minimum inhibitory concentration (MIC) against Staphylococcus aureus is 1.56 µg/mL (≈ 4.47 µM); in the experiment with Enterococcus faecalis it was 6.25 µg/mL (≈ 17.9 µM); with Escherichia coli, 25 µg/mL (≈ 71.7 µM); in the experiment with Pseudomonas aeruginosa it was 50 µg/mL (≈ 143 µM). Besides, the inhibition in experiment [1] was 42.6%. For the same molecule, the Ratio in experiment [2] worked out at 10.
For `Cc1ccc2oc(=O)cc(C(CC(=O)O)c3c(C)n[nH]c3O)c2c1` (stereo unspecified), the MIC in the experiment with Staphylococcus aureus is 3.12 µg/mL (≈ 9.52 µM); against Enterococcus faecalis, 6.25 µg/mL (≈ 19 µM); in the experiment on Escherichia coli, 12.5 µg/mL (≈ 38.1 µM); with Pseudomonas aeruginosa, 25 µg/mL (≈ 76.1 µM). In experiment [1], the inhibition is 37.4%.
The like results for `Cc1n[nH]c2c1C(c1cc(=O)oc3ccc(Cl)cc13)CC(=O)O2` (stereo unspecified) were, in that order, 6.25 µg/mL (≈ 18.9 µM), 12.5 µg/mL (≈ 37.8 µM), 6.25 µg/mL (≈ 18.9 µM), 12.5 µg/mL (≈ 37.8 µM) and 3.27%.
For `O=C(O)c1cn(C2CC2)c2cc(N3CCNCC3)c(F)cc2c1=O` [CIPROFLOXACIN], the MIC with Enterococcus faecalis was determined as 6.25 µg/mL (≈ 18.9 µM); in the experiment with Escherichia coli, 3.12 µg/mL (≈ 9.43 µM).
`CCOC(=O)C1=C(N)Oc2[nH]nc(C)c2C1c1cc(=O)oc2ccc(OC)cc12` (stereo unspecified): the MIC in the experiment with Staphylococcus aureus came out at 1.56 µg/mL (≈ 3.93 µM); in the experiment with Enterococcus faecalis, 3.12 µg/mL (≈ 7.86 µM); in the experiment with Escherichia coli, 6.25 µg/mL (≈ 15.7 µM); in the experiment on Pseudomonas aeruginosa, 6.25 µg/mL (≈ 15.7 µM). The inhibition in experiment [1] stood at 51.4%. For the same molecule, the Ratio in experiment [2] worked out at 10.
As for `Cc1ccc2oc(=O)cc(C3C(C#N)=C(N)Oc4[nH]nc(C)c43)c2c1` (stereo unspecified), the MIC with Staphylococcus aureus worked out at 6.25 µg/mL (≈ 18.7 µM); in the experiment with Enterococcus faecalis, 12.5 µg/mL (≈ 37.4 µM); against Escherichia coli, 12.5 µg/mL (≈ 37.4 µM); with Pseudomonas aeruginosa it was 12.5 µg/mL (≈ 37.4 µM). In addition, in experiment [1], the inhibition amounted to 10.3%.
Regarding `CCOC(=O)C1=C(N)Oc2[nH]nc(C)c2C1c1cc(=O)oc2ccc(Cl)cc12` (stereo unspecified), the MIC in the experiment with Staphylococcus aureus is 3.12 µg/mL (≈ 7.78 µM); in the experiment with Enterococcus faecalis it was 6.25 µg/mL (≈ 15.6 µM); against Escherichia coli it was 6.25 µg/mL (≈ 15.6 µM); in the experiment on Pseudomonas aeruginosa, 50 µg/mL (≈ 124 µM). In addition, the inhibition in experiment [1] was found to be 39.1%.
Consider `COc1ccc2oc(=O)cc(C3C(C#N)=C(N)Oc4[nH]nc(C)c43)c2c1` (stereo unspecified), for which the MIC in the experiment with Staphylococcus aureus was found to be 3.12 µg/mL (≈ 8.92 µM); in the experiment on Enterococcus faecalis, 12.5 µg/mL (≈ 35.7 µM); in the experiment on Escherichia coli, 6.25 µg/mL (≈ 17.8 µM); in the experiment with Pseudomonas aeruginosa it was 1.56 µg/mL (≈ 4.45 µM). For the same molecule, in experiment [1], the inhibition came out at 19.1%.
The like results for `Cc1n[nH]c(O)c1C(CC(=O)O)c1cc(=O)oc2c1ccc1ccccc12` (stereo unspecified) were, in that order, 6.25 µg/mL (≈ 17.2 µM), 12.5 µg/mL (≈ 34.3 µM), 6.25 µg/mL (≈ 17.2 µM), 12.5 µg/mL (≈ 34.3 µM) and 39.8%.
On to `O=C(O)COC(=O)Cc1ccccc1Nc1c(Cl)cccc1Cl`, for which the inhibition in experiment [1] is 5.5%.
For the molecule `COc1ccc2oc(=O)cc(C(CC(=O)O)c3c(C)n[nH]c3O)c2c1` (stereo unspecified), the MIC is 0.78 µg/mL (≈ 2.27 µM) against Staphylococcus aureus, 1.56 µg/mL (≈ 4.53 µM) against Enterococcus faecalis, 3.12 µg/mL (≈ 9.08 µM) against Escherichia coli and 6.25 µg/mL (≈ 18.2 µM) against Pseudomonas aeruginosa. In addition, in experiment [1], the inhibition is 63.1%. Moreover, the Ratio in experiment [2] worked out at 10.
With `CCOC(=O)C1=C(N)Oc2[nH]nc(C)c2C1c1cc(=O)oc2c1ccc1ccccc12` (stereo unspecified), the MIC stood at 3.12 µg/mL (≈ 7.49 µM) in the experiment with Staphylococcus aureus, 12.5 µg/mL (≈ 29.9 µM) against Enterococcus faecalis, 6.25 µg/mL (≈ 15 µM) against Escherichia coli and 6.25 µg/mL (≈ 15 µM) against Pseudomonas aeruginosa. Moreover, the inhibition in experiment [1] stood at 37.6%.
